Measurements published in ChEMBL document CHEMBL4689842, “EUbOPEN Chemogenomics Library wave 1” (2021).
Several values for one entry are separate records, joined by “and”; a condition that tells them apart may be missing. Identical values can stand only once.

How the values were obtained:
Format in all cases: toxicity, cell-based
U2OS [1] = assay: Multiplex assay against U2OS; settings: human, 1 µM, compound concentration 1 uM
Outline: (§1)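 On a CQ1 microscope at 37°C and 5% CO2, live cells were imaged after compound addition. They had been stained at seeding with Hoechst33342, BioTracker Green Microtubule Cytoskeleton Dye, MitoTracker Red and Annexin V Alexa Fluor 680. CellPathfinder machine-learning gating assigned cells to Hoechst high-intensity objects or normal cells, normal cells to healthy, pyknosed or fragmented nuclei, and pyknosed cells to mitotic or apoptotic. Tubulin, mitochondrial-mass and membrane-permeability phenotypes are per cents of healthy-nucleus cells.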

HEK-293T [2] = assay: Incucyte cell viability with HEK293T; settings: human, 10 µM, compound concentration 10 uM; note: filed as whole numbers so only -1 and 0 and 1 occur
Fibroblast [3] = assay: Incucyte cell viability with human fibroblast; settings: 10 µM, compound concentration 10 uM; note: filed as whole numbers so only -1 and 0 and 1 occur
HEK-293T [4] = assay: Multiplex assay against HEK293T; settings: human, 1 µM, compound concentration 1 uM; outline: as §1;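 for Population Tubulin-Different-Phenotype (%): share of the cells with healthy nuclei that show this phenotype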
U2OS [5] = assay: Incucyte cell viability with U2OS; settings: human, 10 µM, compound concentration 10 uM; note: filed as whole numbers so only -1 and 0 and 1 occur
Fibroblast [6] = assay: Multiplex assay against human fibroblast; settings: 1 µM, compound concentration 1 uM; outline: as §1
[7] = 0 h, replicate number 1, timepoint 0 hours
[8] = 6 h, replicate number 1, timepoint 6 hours
[9] = 12 h, replicate number 1, timepoint 12 hours
[10] = 18 h, replicate number 1, timepoint 18 hours
[11] = 24 h, replicate number 1, timepoint 24 hours
[12] = 12 h, replicate number 2, timepoint 12 hours

Structure (SMILES): CC[C@@H]1C(=O)N(C)c2cnc(Nc3ccc(C(=O)N[C@H]4CC[C@H](N5CCN(CC6CC6)CC5)CC4)cc3OC)nc2N1C(C)C [VOLASERTIB]
- Population Apoptotic (%) (U2OS [1]; 12 h, replicate 1): 60% and 78%
- Population Fragmented Nuclei (%) (U2OS [1]; 12 h, replicate 1): 8% and 12%
- Population Healthy Nuclei (%) (U2OS [1]; 12 h, replicate 1): 81% and 61%
- Population Hoechst High Intensity Objects (%) (U2OS [1]; 12 h, replicate 1): 4% and 3%
- Population Membrane Permeable-Phenotype (%) (U2OS [1]; 12 h, replicate 1): 46% and 31%
- Population Mitochondria Different-Phenotype (%) (U2OS [1]; 12 h, replicate 1): 32% and 71%
- Population Mitotic Cells (%) (U2OS [1]; 12 h, replicate 1): 40% and 21%
- Population Normal (%) (U2OS [1]; 12 h, replicate 1): 95% and 96%
- Population Pyknosed Nuclei (%) (U2OS [1]; 12 h, replicate 1): 10% and 25%
- Population Tubulin-Different-Phenotype (%) (U2OS [1]; 12 h, replicate 1): 88% and 100%
- Total Cell Count (U2OS [1]; 12 h, replicate 1): 145 and 156
- Population Apoptotic (%) (U2OS [1]; 12 h, replicate 2): 75% and 76%
- Population Fragmented Nuclei (%) (U2OS [1]; 12 h, replicate 2): 11% and 18%
- Population Healthy Nuclei (%) (U2OS [1]; 12 h, replicate 2): 82% and 57%
- Population Hoechst High Intensity Objects (%) (U2OS [1]; 12 h, replicate 2): 21% and 7%
- Population Membrane Permeable-Phenotype (%) (U2OS [1]; 12 h, replicate 2): 30% and 61%
- Population Mitochondria Different-Phenotype (%) (U2OS [1]; 12 h, replicate 2): 46% and 96%
- Population Mitotic Cells (%) (U2OS [1]; 12 h, replicate 2): 25% and 24%
- Population Normal (%) (U2OS [1]; 12 h, replicate 2): 78% and 92%
- Population Tubulin-Different-Phenotype (%) (U2OS [1]; 12 h, replicate 2): 94%
- Total Cell Count (U2OS [1]; 12 h, replicate 2): 110 and 80
- Population Apoptotic (%) (U2OS [1]; 24 h, replicate 1): 66% and 77%
- Population Fragmented Nuclei (%) (U2OS [1]; 24 h, replicate 1): 10%
- Population Healthy Nuclei (%) (U2OS [1]; 24 h, replicate 1): 76% and 58%
- Population Hoechst High Intensity Objects (%) (U2OS [1]; 24 h, replicate 1): 5%
- Population Membrane Permeable-Phenotype (%) (U2OS [1]; 24 h, replicate 1): 28% and 82%
- Population Mitochondria Different-Phenotype (%) (U2OS [1]; 24 h, replicate 1): 38% and 96%
- Population Mitotic Cells (%) (U2OS [1]; 24 h, replicate 1): 33% and 22%
- Population Normal (%) (U2OS [1]; 24 h, replicate 1): 94%
- Population Pyknosed Nuclei (%) (U2OS [1]; 24 h, replicate 1): 14% and 23%
- Population Tubulin-Different-Phenotype (%) (U2OS [1]; 24 h, replicate 1): 78%
- Total Cell Count (U2OS [1]; 24 h, replicate 1): 159 and 158
- Population Apoptotic (%) (U2OS [1]; 24 h, replicate 2): 65% and 61%
- Population Fragmented Nuclei (%) (U2OS [1]; 24 h, replicate 2): 18% and 15%
- Population Healthy Nuclei (%) (U2OS [1]; 24 h, replicate 2): 48% and 67%
- Population Hoechst High Intensity Objects (%) (U2OS [1]; 24 h, replicate 2): 10% and 12%
- Population Membrane Permeable-Phenotype (%) (U2OS [1]; 24 h, replicate 2): 86%
- Population Mitochondria Different-Phenotype (%) (U2OS [1]; 24 h, replicate 2): 100% and 57%
- Population Mitotic Cells (%) (U2OS [1]; 24 h, replicate 2): 34% and 38%
- Population Normal (%) (U2OS [1]; 24 h, replicate 2): 89% and 87%
- Population Pyknosed Nuclei (%) (U2OS [1]; 24 h, replicate 2): 32% and 17%
- Population Tubulin-Different-Phenotype (%) (U2OS [1]; 24 h, replicate 2): 100% and 71%
- Total Cell Count (U2OS [1]; 24 h, replicate 2): 83 and 123
- Growth Rate (HEK-293T [2]; [7]): 0
- Growth Rate (HEK-293T [2]; [8]): 0
- Growth Rate (HEK-293T [2]; [9]): 0
- Growth Rate (HEK-293T [2]; [10]): 0
- Growth Rate (HEK-293T [2]; [11]): 0
- Growth Rate (Fibroblast [3]; [7]): 0
- Growth Rate (Fibroblast [3]; [9]): 0
- Growth Rate (Fibroblast [3]; [12]): 1
- Growth Rate (Fibroblast [3]; [10]): 0
- Growth Rate (Fibroblast [3]; [11]): 0
- Population Apoptotic (%) (HEK-293T [4]; 12 h, replicate 1): 44% and 18%
- Population Fragmented Nuclei (%) (HEK-293T [4]; 12 h, replicate 1): 29% and 10%
- Population Healthy Nuclei (%) (HEK-293T [4]; 12 h, replicate 1): 31% and 58%
- Population Hoechst High Intensity Objects (%) (HEK-293T [4]; 12 h, replicate 1): 18% and 13%
- Population Membrane Permeable-Phenotype (%) (HEK-293T [4]; 12 h, replicate 1): 15% and 21%
- Population Mitotic Cells (%) (HEK-293T [4]; 12 h, replicate 1): 55% and 81%
- Population Normal (%) (HEK-293T [4]; 12 h, replicate 1): 81% and 86%
- Population Pyknosed Nuclei (%) (HEK-293T [4]; 12 h, replicate 1): 38% and 30%
- Population Tubulin-Different-Phenotype (%) (HEK-293T [4]; 12 h, replicate 1): 77% and 61%
- Total Cell Count (HEK-293T [4]; 12 h, replicate 1): 539 and 544
- Population Fragmented Nuclei (%) (HEK-293T [4]; 12 h, replicate 2): 3%
- Population Healthy Nuclei (%) (HEK-293T [4]; 12 h, replicate 2): 76%
- Population Hoechst High Intensity Objects (%) (HEK-293T [4]; 12 h, replicate 2): 2% and 5%
- Population Membrane Permeable-Phenotype (%) (HEK-293T [4]; 12 h, replicate 2): 18% and 12%
- Population Mitochondria Different-Phenotype (%) (HEK-293T [4]; 12 h, replicate 2): 31% and 62%
- Population Mitotic Cells (%) (HEK-293T [4]; 12 h, replicate 2): 93% and 80%
- Population Normal (%) (HEK-293T [4]; 12 h, replicate 2): 97% and 94%
- Population Pyknosed Nuclei (%) (HEK-293T [4]; 12 h, replicate 2): 19%
- Population Tubulin-Different-Phenotype (%) (HEK-293T [4]; 12 h, replicate 2): 87% and 96%
- Total Cell Count (HEK-293T [4]; 12 h, replicate 2): 982 and 1003
- Population Healthy Nuclei (%) (HEK-293T [4]; 24 h, replicate 1): 30% and 54%
- Population Hoechst High Intensity Objects (%) (HEK-293T [4]; 24 h, replicate 1): 21% and 9%
- Population Membrane Permeable-Phenotype (%) (HEK-293T [4]; 24 h, replicate 1): 9% and 11%
- Population Mitotic Cells (%) (HEK-293T [4]; 24 h, replicate 1): 53% and 84%
- Population Normal (%) (HEK-293T [4]; 24 h, replicate 1): 78% and 90%
- Population Pyknosed Nuclei (%) (HEK-293T [4]; 24 h, replicate 1): 36% and 34%
- Population Tubulin-Different-Phenotype (%) (HEK-293T [4]; 24 h, replicate 1): 77% and 76%
- Total Cell Count (HEK-293T [4]; 24 h, replicate 1): 579 and 547
- Population Apoptotic (%) (HEK-293T [4]; 24 h, replicate 2): 6% and 12%
- Population Fragmented Nuclei (%) (HEK-293T [4]; 24 h, replicate 2): 3% and 7%
- Population Healthy Nuclei (%) (HEK-293T [4]; 24 h, replicate 2): 47% and 61%
- Population Hoechst High Intensity Objects (%) (HEK-293T [4]; 24 h, replicate 2): 3% and 6%
- Population Membrane Permeable-Phenotype (%) (HEK-293T [4]; 24 h, replicate 2): 7% and 10%
- Population Mitochondria Different-Phenotype (%) (HEK-293T [4]; 24 h, replicate 2): 28% and 53%
- Population Mitotic Cells (%) (HEK-293T [4]; 24 h, replicate 2): 93% and 87%
- Population Normal (%) (HEK-293T [4]; 24 h, replicate 2): 96% and 93%
- Population Pyknosed Nuclei (%) (HEK-293T [4]; 24 h, replicate 2): 48% and 30%
- Population Tubulin-Different-Phenotype (%) (HEK-293T [4]; 24 h, replicate 2): 91% and 83%
- Total Cell Count (HEK-293T [4]; 24 h, replicate 2): 956 and 1101
- Growth Rate (U2OS [5]; 0 h, replicate number 2, timepoint 0 hours): 0
- Growth Rate (U2OS [5]; [8]): 1
- Growth Rate (U2OS [5]; [9]): 0
- Growth Rate (U2OS [5]; [12]): 1
- Growth Rate (U2OS [5]; [10]): 0
- Growth Rate (U2OS [5]; [11]): 0
- Population Apoptotic (%) (Fibroblast [6]; 12 h, replicate 1): 76% and 71%
- Population Fragmented Nuclei (%) (Fibroblast [6]; 12 h, replicate 1): 43% and 28%
- Population Healthy Nuclei (%) (Fibroblast [6]; 12 h, replicate 1): 42% and 54%
- Population Hoechst High Intensity Objects (%) (Fibroblast [6]; 12 h, replicate 1): 14% and 22%
- Population Membrane Permeable-Phenotype (%) (Fibroblast [6]; 12 h, replicate 1): 9% and 7%
- Population Mitochondria Different-Phenotype (%) (Fibroblast [6]; 12 h, replicate 1): 6% and 11%
- Population Mitotic Cells (%) (Fibroblast [6]; 12 h, replicate 1): 24% and 28%
- Population Normal (%) (Fibroblast [6]; 12 h, replicate 1): 85% and 77%
- Population Pyknosed Nuclei (%) (Fibroblast [6]; 12 h, replicate 1): 13% and 16%
- Total Cell Count (Fibroblast [6]; 12 h, replicate 1): 213 and 342
- Population Apoptotic (%) (Fibroblast [6]; 12 h, replicate 2): 53% and 50%
- Population Fragmented Nuclei (%) (Fibroblast [6]; 12 h, replicate 2): 48% and 67%
- Population Healthy Nuclei (%) (Fibroblast [6]; 12 h, replicate 2): 32% and 24%
- Population Hoechst High Intensity Objects (%) (Fibroblast [6]; 12 h, replicate 2): 36% and 43%
- Population Membrane Permeable-Phenotype (%) (Fibroblast [6]; 12 h, replicate 2): 17% and 16%
- Population Mitochondria Different-Phenotype (%) (Fibroblast [6]; 12 h, replicate 2): 26% and 33%
- Population Mitotic Cells (%) (Fibroblast [6]; 12 h, replicate 2): 46% and 50%
- Population Normal (%) (Fibroblast [6]; 12 h, replicate 2): 63% and 56%
- Population Pyknosed Nuclei (%) (Fibroblast [6]; 12 h, replicate 2): 18% and 8%
- Population Tubulin-Different-Phenotype (%) (Fibroblast [6]; 12 h, replicate 2): 78% and 58%
- Total Cell Count (Fibroblast [6]; 12 h, replicate 2): 111 and 87
- Population Apoptotic (%) (Fibroblast [6]; 24 h, replicate 1): 84% and 80%
- Population Fragmented Nuclei (%) (Fibroblast [6]; 24 h, replicate 1): 23% and 37%
- Population Healthy Nuclei (%) (Fibroblast [6]; 24 h, replicate 1): 52% and 50%
- Population Hoechst High Intensity Objects (%) (Fibroblast [6]; 24 h, replicate 1): 31% and 16%
- Population Membrane Permeable-Phenotype (%) (Fibroblast [6]; 24 h, replicate 1): 7%
- Population Mitotic Cells (%) (Fibroblast [6]; 24 h, replicate 1): 15% and 19%
- Population Normal (%) (Fibroblast [6]; 24 h, replicate 1): 68% and 83%
- Population Pyknosed Nuclei (%) (Fibroblast [6]; 24 h, replicate 1): 24% and 11%
- Total Cell Count (Fibroblast [6]; 24 h, replicate 1): 319 and 221
- Population Apoptotic (%) (Fibroblast [6]; 24 h, replicate 2): 100% and 64%
- Population Fragmented Nuclei (%) (Fibroblast [6]; 24 h, replicate 2): 62% and 44%
- Population Healthy Nuclei (%) (Fibroblast [6]; 24 h, replicate 2): 36% and 33%
- Population Hoechst High Intensity Objects (%) (Fibroblast [6]; 24 h, replicate 2): 38%
- Population Membrane Permeable-Phenotype (%) (Fibroblast [6]; 24 h, replicate 2): 5% and 13%
- Population Mitochondria Different-Phenotype (%) (Fibroblast [6]; 24 h, replicate 2): 22% and 45%
- Population Normal (%) (Fibroblast [6]; 24 h, replicate 2): 61%
- Population Tubulin-Different-Phenotype (%) (Fibroblast [6]; 24 h, replicate 2): 27% and 72%
- Total Cell Count (Fibroblast [6]; 24 h, replicate 2): 81 and 106
